Published values of several laboratories.
Compare with care: the assays were run in different laboratories.
Cell line: HCT-116
Effect on: cell growth or viability

SMILES	method	time	IC50
CN1CCC(NC2CCc3[nH]c4c(C(N)=O)ccc(-c5ccccc5Cl)c4c3C2)CC1 (stereo not shown)		96 h	0.00023 µM
Cc1cc2c(C(N)=O)cccc2n1-c1nc(NCc2ccccc2)c2c(n1)NC(C)CC2 (stereo not shown)	ATP luminescence	72 h	0.9 µM
O=C1CS/C(=N\c2ccccc2Cl)N1c1nnc(-c2ccc(C(F)(F)F)cc2/N=C2\SCC(=O)N2c2ccccc2Cl)s1	MTT		57.9 µM
COc1cccc2c1C(=O)c1c(O)c3c(c(O)c1C2=O)C[C@@](O)(C(=O)CO)C[C@@H]3O[C@H]1C[C@H](N)[C@H](O)[C@H](C)O1	MTT		4.12 µg/mL
CONC(=O)c1cccc2c1cc(C)n2-c1nc2c(c(NCc3ccccc3)n1)CCCN2	ATP luminescence	72 h	0.7 µM
COc1cc(N=C2C(=O)Nc3ccccc32)cc(OC)c1	MTT	48 h	24.4 µM
CC(=O)O[C@@H]1[C@@H](OC(C)=O)[C@H](OC(C)=O)CO[C@H]1n1cc(Cn2c(C(C)=O)nc3ccccc32)nn1	LDH	48 h	7.74 µM
O=P1(c2ccccc2)CCCCC1	MTT	72 h	> 100 µM
O=c1cc(OCc2cc(-c3ccc(Cl)cc3Cl)no2)c2ccccc2o1	MTS	72 h	> 100 µM
Cc1ccc(CN2C(=O)C(=Nc3cccc(C)c3)c3ccccc32)cc1	MTT	48 h	0.39 µM
CNC(=S)N/N=C/c1cccc2cc3ccccc3nc12	MTT	48 h	21.8 µM
COc1cccc2c1C(=O)c1c(O)c3c(c(O)c1C2=O)C[C@@](O)(C(=O)CO)C[C@@H]3O[C@H]1C[C@H](N)[C@H](O)[C@H](C)O1	MTT	24 h	10.5 µM
O=[N+]([O-])c1cc(I)c(O)c(C=NNc2ccc(Cl)cc2)c1	MTT	24 h	13.9 µM
O=C1CS/C(=N\c2cc(C(F)(F)F)ccc2-c2nnc(N3C(=O)CS/C3=N\c3ccc(-c4ccccc4)cc3)s2)N1c1ccc(-c2ccccc2)cc1	MTT		92.3 µM
O=c1[nH]cc(F)c(=O)[nH]1	MTT	72 h	3.09 µM
CC(C)c1ccc(/C=C2\NC(=S)N(c3ccccc3)C2=O)cc1	MTT		63.2 µg/mL
O=C1CS/C(=N\c2cc(C(F)(F)F)ccc2-c2nnc(N3C(=O)CS/C3=N\c3cccc(Cl)c3)s2)N1c1cccc(Cl)c1	MTT		57.1 µM
CC(C)c1cccc(C(C)C)c1N=C1C(=O)Nc2ccccc21	MTT	48 h	4.65 µM
FC(F)(F)c1cc(OCc2cc(-c3ccccn3)no2)c2ccccc2n1	MTS	72 h	> 100 µM
Cc1cc(NS(=O)(=O)c2ccc(NC(=O)/C(C#N)=C/c3ccc(N4CCOCC4)cc3)cc2)no1	MTT	48 h	67.8 µM
Clc1ccc(Cn2nc(-c3ncc(-c4ccccc4)s3)c3ccccc32)c(Cl)c1		48 h	404 µM
N#Cc1ccc(-c2cc(CNc3cccc4cccnc34)on2)cc1	MTS	72 h	> 100 µM

SMILES	method	time	IC50
COC(=O)c1ccc2c(c1)NC(=O)/C2=C(\Nc1ccc(N(C)C(=O)CN2CCN(C)CC2)cc1)c1ccccc1	MTT	24 h	1.88 µM
CCC(C(=O)N1C(=O)C(=Nc2ccc(Cl)cc2Br)c2ccccc21)c1ccccc1 (stereo not shown)	MTT	48 h	30.9 µM
COc1cccc(NC(=S)N/N=C/c2cccc3cc4ccccc4nc23)c1	MTT	48 h	49.6 µM
Cc1cc2c(C(N)=O)cccc2n1-c1nc2c(c(NCc3ccccn3)n1)CCCN2	ATP luminescence	72 h	0.8 µM
O=C1C(=Nc2ccccc2I)c2ccccc2N1Cc1cccc(Cl)c1	MTT	48 h	4.86 µM
CN1CCc2c(c3ccccc3n2Cc2ccc(C(=O)NO)cc2)C1	CCK-8	48 h	12 µM
O=C(C=Cc1ccc(OCCCOc2ccc(C=CC(=O)c3cccs3)cc2)cc1)c1cccs1	MTT	48 h	120 µM
Cc1cc(Cn2ccnc2)nn1C	MTT	24 h	241 µM
c1ccc(Cc2nnc(-c3nn(Cc4ccccc4)c4ccccc34)o2)cc1		48 h	15.1 µM
Cc1cc(NS(=O)(=O)c2ccc(NC(=O)/C(C#N)=C/c3ccc(N4CCCC4)cc3)cc2)no1	MTT	48 h	98.6 µM
Cc1ccc(CN2C(=O)C(=Nc3cccc(Cl)c3)c3ccccc32)cc1	MTT	48 h	1.05 µM
O=C1CS/C(=N\c2ccccc2O)N1c1nnc(-c2ccc(C(F)(F)F)cc2/N=C2\SCC(=O)N2c2ccccc2O)s1	MTT		40.5 µM
COc1ccc(N(Cc2nc(-c3ccc(F)cc3)cs2)C(=O)CCCCCC(=O)NO)cc1	MTT	72 h	3.2 µM
Cc1ccc(CN2C(=O)C(=Nc3c(C(C)C)cccc3C(C)C)c3ccccc32)cc1	MTT	48 h	30.9 µM
FC(F)(F)c1ccc(-c2nnc(-c3nn(Cc4ccc(Cl)cc4Cl)c4ccccc34)o2)cc1		48 h	323 µM
CC(=O)OC[C@H]1O[C@@H](n2cc(Cn3c(C(=O)/C=C/c4ccc(F)cc4)nc4ccccc43)nn2)[C@H](OC(C)=O)[C@@H](OC(C)=O)[C@H]1OC(C)=O	LDH	48 h	6.49 µM
Cc1cccc(N=C2C(=O)N(Cc3cccc(Cl)c3)c3ccccc32)c1	MTT	48 h	7.13 µM
O=[N+]([O-])c1ccc(O)c(C=NNc2ccc(C(F)(F)F)cc2)c1	MTT	24 h	11.3 µM
Fc1ccc2c(-c3nnc(Cc4ccccc4)[nH]3)nn(Cc3ccc(Cl)cc3Cl)c2c1		48 h	22 µM
Clc1ccc(-c2cc(CNc3cccc4cccnc34)on2)c(Cl)c1	MTS	72 h	> 100 µM
O=C(CSc1nc2ccccc2s1)N/N=C/c1ccc(OCC(=O)Nc2cccc([N+](=O)[O-])c2)cc1	MTS	72 h	13.3 µM
